Only some compounds are listed: those with a hit (about 3.5% of all), similar ones and a draw of the others.
RGS4 inh: RGS4 inhibitors, primary screen, cell-based, HEK293 M3R inducible RGS4, calcium flux; Regulator of G-protein signaling 4 (Homo sapiens), P49798; Fluo-4 calcium flux; stronger effect = higher value; triggered by carbachol at its EC20; B-score at 10 µM; 0.45% of 310,000 active; AID 463165, 2010;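 active = B-score, a plate-corrected calcium signal, over three deviations above library mean, with baseline fluorescence within five deviations of library mean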;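 note: RGS4 expression induced by doxycycline in cells with stable M3 receptor; B-score is computed from the integrated fluorescence ratio over baseline after carbachol; higher B-score means a larger calcium signal and so more RGS4 inhibition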
Target sequence (P49798 whole entry, looked up): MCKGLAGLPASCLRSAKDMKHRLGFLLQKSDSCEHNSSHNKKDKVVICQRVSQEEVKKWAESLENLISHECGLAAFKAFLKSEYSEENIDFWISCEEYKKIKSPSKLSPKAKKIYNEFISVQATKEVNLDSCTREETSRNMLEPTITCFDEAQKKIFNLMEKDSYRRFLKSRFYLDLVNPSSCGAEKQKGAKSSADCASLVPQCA
RGS4 act: RGS4 potentiators or activators, primary screen, cell-based, HEK293 M3R inducible RGS4, calcium flux; carbachol calcium flux Fluo4; stronger effect = lower value; B-score at 10 µM; 0.92% of 310,000 active;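 active = B-score of the integrated calcium signal more than 4 SD below the library mean, with starting fluorescence not abnormally high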;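 note: negative B-score means reduced calcium response which marks RGS4 activation or potentiation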
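Reagent: ECmax carbachol challenge; Test system: M3R-expressing HEK293 line, RGS4 induced by doxycycline; Schedule: overnight RGS4 induction, 30 min dye load 37 °C, 20 min compound RT; Detection: calcium dye Fluo4 fluorescence; Read-out: Agonist-evoked peak-minus-minimum fluorescence over baseline, integrated ratio, B score.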
MrgX1 agonist: agonists of human MrgX1 receptor, primary screen, HEK293 cells, Fluo-4 calcium flux | Mas-related G-protein coupled receptor member X1 (Homo sapiens), Q96LB2 | B-score at 10 µM | 0.44% of 310,000 active | Fluo-4 calcium fluorescence, agonist mode; stronger effect = higher value;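 active = calcium response B-score plate-corrected fluorescence ratio at least 3 library SD, with starting fluorescence B-score inside 5 SD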
Target sequence (Q96LB2 whole entry, looked up): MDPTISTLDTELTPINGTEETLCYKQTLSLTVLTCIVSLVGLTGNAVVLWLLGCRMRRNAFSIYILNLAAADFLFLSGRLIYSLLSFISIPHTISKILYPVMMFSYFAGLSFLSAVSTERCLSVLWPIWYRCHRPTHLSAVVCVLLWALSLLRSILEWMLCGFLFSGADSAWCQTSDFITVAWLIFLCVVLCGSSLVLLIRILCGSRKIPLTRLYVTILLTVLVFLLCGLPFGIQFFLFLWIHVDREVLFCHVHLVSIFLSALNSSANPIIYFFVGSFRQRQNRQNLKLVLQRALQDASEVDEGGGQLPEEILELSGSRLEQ
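times = overnight plating, then 30 min 37 °C plus 30 min room-temperature dye loading | assay system = stable human MrgX1 HEK293 cell line | input = fifteen thousand cells per well | signal = kinetic calcium dye fluorescence, Fluo-4 NW | dosing = compound delivered in addition one of three | read-out = B-scored fluorescence response ratio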
MrgX1 antag: antagonists of human MrgX1 receptor, primary screen, HEK293 cells, Fluo-4 calcium flux. B-score at 10 µM. AID 588676, 2011. Mas-related G-protein coupled receptor member X1 (Homo sapiens), Q96LB2. BAM8-22 antagonism; stronger effect = lower value. 1.3% of 310,000 active;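 active = calcium-response B-score plate-corrected more than 3 library SD below zero, starting fluorescence within 5 deviations, no agonist response on first addition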;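 note: peak minus trough fluorescence over baseline after final BAM8-22 challenge near maximal dose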
MrgX1 allo act: positive allosteric modulators of MrgX1, primary screen, HEK293 cells, Fluo-4 calcium flux. Mas-related G-protein coupled receptor member X1 (Homo sapiens), Q96LB2. FDSS; stronger effect = higher value. B-score at 10 µM. 0.63% of 310,000 active. AID 588675, 2011;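 active = plate-corrected calcium response at least 3 library SD above typical, normal starting fluorescence, not activating the receptor alone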;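 note: compound read alongside a low EC10 to EC30 dose of BAM8-22 agonist; peak minus trough fluorescence over baseline measured at the second addition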
Active calls of the source: *; i = inactive; nt = not tested or not shown.

SMILES	RGS4 inh	RGS4 act	MrgX1 agonist	MrgX1 antag	MrgX1 allo act
Nc1ccc(C(=O)N/N=C\c2ccc(OC(=O)c3ccccc3Cl)cc2)cc1	i	i	i	i	i
O=C(N/N=C/c1cc(Cl)ccc1O)c1ccncc1	i	i	i	-5.1*	i
O=c1oc2ccccc2c(Cl)c1CN1CCCCC1	i	i	i	i	i
CC(C)c1nc(SCC(=O)NCC2CCCO2)c2c(=O)n(C)c(=O)n(C)c2n1 (stereo unspecified)	i	i	i	i	i
CCN1CCN(CCCNC(=O)c2ccc(NC(=O)C3=C(C)OCCS3)cc2)CC1	i	i	i	i	i
CC(=O)N1CCN(C2c3cccc4cccc(c34)C2NS(=O)(=O)c2ccccc2)CC1 (stereo unspecified)	i	i	i	i	i
O=C(CCc1nnc(CCCCc2ccccc2)o1)NCCn1cccn1	i	i	i	i	i
Cc1cccc(N(CC(=O)NCc2ccc(F)cc2)C(=O)c2csnn2)c1C	i	i	i	i	i
CC(C)(C)C(=O)/C(=C\c1ccc([N+](=O)[O-])cc1)n1cncn1	14*	i	34*	i	i
N#C/C(=C/c1ccc(N2CCCCCC2)o1)c1ccc(F)cc1	i	i	i	i	18*
COc1ccc(OC)c(S(=O)(=O)N2CCC3(CC2)OCCN3S(=O)(=O)c2cccs2)c1	i	-7.5*	i	i	i
O=C(Cc1ccc(Cl)cc1)N1CCN(c2ccccc2)CC1	i	i	i	i	i
O=C(NC1CC2CCCC(C1)N2Cc1cccs1)c1ccc([N+](=O)[O-])cc1 (stereo unspecified)	i	i	i	i	i
Cc1ccc([N+](=O)[O-])c(OCCn2cnc3ccccc32)c1	i	i	i	i	10*
CC1(C)CC(=O)C(C(c2ccc(Br)cc2)C2C(=O)CC(C)(C)CC2=O)C(=O)C1	i	i	41*	i	i
O=C(Cn1nc(Cc2ccncc2)c2ccccc2c1=O)Nc1cccnc1Cl	i	i	i	i	i
O=C1CC(c2ccc(Cl)c([N+](=O)[O-])c2)c2ccc3ccccc3c2N1 (stereo unspecified)	i	i	i	-7.5*	i
CCNc1ccc(Br)cc(C(=O)/C=C/c2c(Cl)cccc2Cl)c1=O	i	i	i	-4.6*	i
CCc1nn2c(=O)cc(COc3ccc(/C=C4\C(=N)N5N=C(C)SC5=NC4=O)cc3)nc2s1	i	i	i	-4.5*	9.4*
O=C(O)Cn1cc(/C=c2/sc3nc4ccccc4n3c2=O)c2ccccc21	i	i	27*	i	i
c1cnc(N2CCN(c3nc4ccccc4n4cnnc34)CC2)nc1	i	i	i	i	i
COc1ccc(-c2c[n+](CC(=O)OC3CC(C)CCC3C(C)C)c3n2CCC3)cc1 (stereo unspecified)	i	-7*	i	-4.9*	i
COc1ccc(C(=O)N/N=C/c2c[nH]c3ccccc23)cc1	i	i	i	i	i
O=C(CN1C(=O)C2C3C=CC(C3)C2C1=O)NCc1ccc2c(c1)OCO2 (stereo unspecified)	i	i	i	i	i
CCC(C)(C)NC(=O)CN(Cc1ccc(F)cc1)C(=O)CCC(=O)Nc1ccccn1	i	i	i	i	i
SMILES	RGS4 inh	RGS4 act	MrgX1 agonist	MrgX1 antag	MrgX1 allo act
COc1ccccc1CCNC(=O)C(=O)NCC1OCCN1S(=O)(=O)c1ccc(C)cc1 (stereo unspecified)	i	i	i	i	i
CNC(=O)C(=O)NCCc1ccc(Cl)cc1	i	i	i	i	i
Cc1cccc(C)c1-n1c(C)cc(/C=N\Nc2ccc([N+](=O)[O-])cn2)c1C	i	i	i	-5*	i
CC(=O)CCc1ccc(OCCCCN2CCC(Cc3ccccc3)CC2)cc1	i	-7.2*	i	i	i
O=C(NNC(=S)NC(=O)c1cccs1)c1ccc(O)cc1	i	i	i	i	i
CC(=O)c1sc2nc(-c3cccs3)ccc2c1N	i	i	i	i	i
[O-][n+]1cccc2c(Br)cc(Br)c(O)c21	i	i	i	-4.7*	i
COc1ccc(OC)c(CNn2c(-c3ccccc3F)nc3ccccc3c2=O)c1	i	i	i	-4.8*	i
NC(=Nc1ccccc1)Nc1ccccc1	i	-8.5*	84*	i	i
CC(C)(C)c1cc(C2=CSC3=NCCN23)cc(C(C)(C)C)c1O	i	-8.1*	i	i	i
COCCNC(=S)N/N=C/c1ccc(OCc2ccc(C(=O)OC)cc2)c(OC)c1	i	i	i	-4.9*	i
CN=c1scc(-c2ccccc2F)n1/N=C/c1ccc[nH]1	i	i	i	i	7*
O/N=C/c1cn(-c2ccccc2)nc1-c1ccccc1	i	i	i	i	i
Cc1ccc(OCC(=O)Nc2cccc(-c3nnc(-c4ccccc4)o3)c2)c(C)c1	i	i	i	i	i
O=C(Nc1ccccc1-c1ccccc1)NC1CC2CCCC(C1)N2Cc1ccc(F)cc1 (stereo unspecified)	i	-10*	i	i	i
CCN(CC)c1ccc(/C=N/N2CCOCC2)c(O)c1	i	i	i	i	i
Cc1cc(C)n(-c2ccnc3cc(Cl)ccc23)n1	i	i	i	i	i
COc1ccc(C(=O)NNC(=S)NC(=O)c2ccc(Cl)cc2)cc1	i	-8*	122*	i	i
Cn1cccc1CC(=O)N/N=C/c1ccc([N+](=O)[O-])cc1	i	i	i	i	7.6*
Cc1ccc(-c2csc(Cc3nc(-c4cc5ccccc5oc4=O)cs3)n2)cc1	i	-7*	i	i	i
CC(=O)Nc1scc(C)c1-c1nc2ccccc2s1	i	i	i	i	i

Bioassay records deposited in PubChem BioAssay by Johns Hopkins Ion Channel Center.
